Assay results taken from ChEMBL document CHEMBL4813968, “Synthesis and evaluation of 3'-fluorinated 7-deazapurine nucleosides as antikinetoplastid agents” (Eur J Med Chem, 2021).

Tests used:
[1] = test system: Trypanosoma brucei brucei; test: Antitrypanosomal activity against Trypanosoma brucei brucei assessed as parasite growth inhibition; type: functional, organism-based
[2] = Selectivity index, ratio of EC50 for cytotoxicity against mouse primary macrophage to EC50 for antileishmanial activity against Leishmania infantum MHOM/MA(BE)/67 infected in mouse primary peritoneal macrophages; type: toxicity; conditions: read-out: Ratio EC50
Macrophage = test: Cytotoxicity against mouse primary macrophage cells assessed as reduction in cell viability; type: cell-based
Outline: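 Macrophage toxicity was scored microscopically within the L. infantum assays, using cell detachment, lysis and granulation. At least 500 cells over adjacent fields were scored semi-quantitatively, and CC₅₀ was taken from % reduction in normal cells versus untreated controls.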

Leishmania infantum = test: Antileishmanial activity against Leishmania infantum MHOM/MA(BE)/67 infected in mouse primary peritoneal macrophages treated 2 hrs post-infection and incubated for 5 days by Giemsa staining based microscopic analysis; type: functional, organism-based; conditions: MHOM/MA(BE)/67, Peritoneal macrophage
Outline: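 Peritoneal macrophages from mice, harvested 2 days after 2% potato starch stimulation, infected after 48 h with L. infantum in supplemented RPMI-1640 with 5% FCS. Compounds were added 2 h post-infection as a 10-point 4-fold dilution series, final DMSO <1%, and incubated 5 days at 37 °C, 5% CO₂. Amastigotes per macrophage were counted after 10% Giemsa staining, and IC₅₀ was taken from % reduction versus untreated-infected controls.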

[3] = Selectivity index, ratio of EC50 for cytotoxicity against human MRC5 cells to EC50 for antitrypanosomal activity against Trypanosoma cruzi Tulahuen CL2 infected in human MRC5 cells; type: toxicity, cell-based; conditions: read-out: Ratio EC50
Outline: (§1)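 Selectivity index is the MRC-5 EC₅₀ divided by the parasite EC₅₀.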

MRC5 = test: Cytotoxicity against human MRC5 cells assessed as reduction in cell viability after 3 days by resazurin dye based fluorimetric analysis; conditions: MRC5, 72 h
Outline: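 MRC-5_SV2 cells, 1.5×10⁵ cells/mL in MEM with Earl's salts, L-glutamine, NaHCO₃ and 5% inactivated FCS, were exposed 3 days at 37 °C, 5% CO₂ to a 10-point 4-fold dilution series, final DMSO <1%. Resazurin was added for 4 h, fluorescence read at ex 550/em 590 nm, and IC₅₀ derived versus untreated and medium controls.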

Trypanosoma cruzi = test: Antitrypanosomal activity against Trypanosoma cruzi Tulahuen CL2 infected in human MRC5 cells assessed as inhibition of parasite growth incubated for 7 days by chlorophenol red-fl-D-galactopyranoside based spectrophotometric analysis; type: functional, organism-based; conditions: Tulahuen CL2, MRC5, 168 h
Outline: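 T. cruzi Tulahuen CL2 β-galactosidase strain was maintained on MRC-5_SV2 cells. Wells held 4×10³ cells plus 4×10⁴ parasites with a 10-point 4-fold compound series, final DMSO <1%. After 7 days at 37 °C, 5% CO₂, substrate was added and absorbance read at 540 nm after 4 h at 37 °C. IC₅₀ was taken from % reduction versus infected and uninfected controls.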

[4] = test system: Trypanosoma brucei rhodesiense; test: Antitrypanosomal activity against Trypanosoma brucei rhodesiense assessed as parasite growth inhibition; type: functional, organism-based
[5] = Selectivity index, ratio of EC50 for human MRC5 cells to EC50 for antitrypanosomal activity against Trypanosoma brucei brucei; type: toxicity; conditions: read-out: Ratio EC50; outline: as §1
[6] = Selectivity index, ratio of EC50 for human MRC5 cells to EC50 for antitrypanosomal activity against Trypanosoma brucei rhodesiense; type: toxicity; conditions: read-out: Ratio EC50; outline: as §1

| SMILES | EC50 [1] [µM] | selectivity ratio [2] | EC50 (Macrophage) [µM] | EC50 (Leishmania infantum) [µM] | selectivity ratio [3] | EC50 (MRC5) [µM] | EC50 (Trypanosoma cruzi) [µM] | EC50 [4] [µM] | selectivity ratio [5] | selectivity ratio [6] |
| --- | --- | --- | --- | --- | --- | --- | --- | --- | --- | --- |
| Nc1ncnc2c1c(I)cn2[C@@H]1O[C@H](CO)[C@@H](F)[C@H]1O | 0.032 | 9 | 22 | 2.33 | 170 | 6.65 | 0.039 | 0.0077 | 201 | 826 |
| Nc1ncnc2c1c(-c1ccc(F)cc1)cn2[C@@H]1O[C@H](CO)[C@H](F)[C@H]1O | 16.2 | 1 | 32 | 22.6 | > 44 | > 64 | 1.45 | 14.1 | > 4 | > 5 |
| Cc1cn([C@@H]2O[C@H](CO)[C@@H](F)[C@H]2O)c2ncnc(N)c12 | 0.96 | > 2 | > 64 | 38.4 | > 5 | > 64 | 13.1 | 0.21 | > 67 | > 312 |
| C=Cc1cn([C@@H]2O[C@H](CO)[C@@H](F)[C@H]2O)c2ncnc(N)c12 | 0.81 | > 1 | > 64 | 39.3 | 31 | 20.2 | 0.65 | 0.34 | 25 | 59 |
| Nc1ncnc2c1c(-c1ccc(Cl)cc1)cn2[C@@H]1O[C@H](CO)[C@@H](F)[C@H]1O | 7.02 | 3 | 32 | 12.7 | 23 | 16.9 | 0.74 | 5.18 | 2 | 2 |
| Nc1ncnc2c1c(-c1ccc(Cl)c(Cl)c1)cn2[C@@H]1O[C@H](CO)[C@@H](F)[C@H]1O | 2.7 | 3 | 8 | 2.83 | 19 | 4.14 | 0.22 | 1.55 | 1 | 2 |
| Nc1ncnc2c1c(Br)cn2[C@@H]1O[C@H](CO)[C@H](F)[C@H]1O | 0.032 | 2 | 20 | 8.2 | < 1 | 0.75 | 7.46 | 0.0049 | 23 | 152 |
| Nc1ncnc2c1c(-c1ccc(Cl)cc1)cn2[C@@H]1O[C@H](CO)[C@H](F)[C@H]1O | 5.22 | 1 | 8 | 5 | 130 | 21.7 | 0.17 | 2.27 | 4 | 10 |
| NC(=O)c1cn([C@@H]2O[C@H](CO)[C@@H](F)[C@H]2O)c2ncnc(N)c12 | 2.34 | 1 | 32 | 32.5 | < 1 | 2.38 | 7.1 | 0.12 | 1 | 20 |
| Nc1ncnc2c1c(-c1ccccc1)cn2[C@@H]1O[C@H](CO)[C@@H](F)[C@H]1O | 32 | 1 | > 64 | 50.8 | > 7 | > 64 | 9.14 | 32.7 | > 2 | > 1 |
| COc1ccc(-c2cn([C@@H]3O[C@H](CO)[C@@H](F)[C@H]3O)c3ncnc(N)c23)cc1 | 43.6 | 1 | 32 | 32.5 | 2 | 14.1 | 8.61 | 25.7 | < 1 | < 1 |
| C#Cc1cn([C@@H]2O[C@H](CO)[C@@H](F)[C@H]2O)c2ncnc(N)c12 | 0.04 | 1 | 0.13 | 0.13 | 4 | 0.16 | 0.04 | 0.02 | 4 | 7 |
| Cc1cc(-c2cn([C@@H]3O[C@H](CO)[C@H](F)[C@H]3O)c3ncnc(N)c23)ccc1Cl | 7.23 | 1 | 8 | 5.34 | 28 | 20.9 | 0.75 | 3.61 | 3 | 6 |
| Nc1ncnc2c1c(-c1ccc(Cl)c(Cl)c1)cn2[C@@H]1O[C@H](CO)[C@H](F)[C@H]1O | 2.34 | 2 | 8 | 3.87 | 35 | 7.38 | < 0.21 | 1.72 | 3 | 4 |
| Nc1ncnc2c1c(-c1ccc(Cl)c(F)c1)cn2[C@@H]1O[C@H](CO)[C@H](F)[C@H]1O | 4.22 | 1 | 8 | 5.95 | 44 | 18.6 | 0.42 | 1.43 | 4 | 13 |
